In ChEMBL document CHEMBL1123430, “Potential tumor- or organ-imaging agents. 26. Polyiodinated 2-substituted triacylglycerols as hepatographic agents” (J Med Chem, 1986):

tested on: Rattus norvegicus; test: Distribution of radioactivity of radiolabeled compound in liver of female rats 30 minutes after intravenous administration; type: ADME, organism-based; conditions: in vivo, 0.5 h

SMILES	Dose [%]
Nc1c(I)cc(I)c(CCC(=O)O)c1I	0.77
Nc1c(I)cc(I)c(CCCCCCCCCCCCCCCCC(=O)O)c1I	4.37

tested on: Rattus norvegicus; test: Polyacrylamide Gel Electrophoresis (PAGE) analysis of rat plasma 5 minutes after intravenous administration of radiolabeled compound (below albumin ); type: functional, organism-based; conditions: not given
In short: (§1)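 ¹²⁵I-labeled compound, radioiodinated by exchange in a pivalic acid melt, solubilized in normal saline with Tween 20 and given iv to adult female Sprague–Dawley rats (200–250 g), 5–30 μCi/animal, 3–4 rats per time point. Plasma was run on polyacrylamide gels. Gels were sectioned and gamma counted. Radioactivity per band (stacking gel, LDL, HDL, albumin, below albumin) is given as % of total applied; mean ± SEM, n = 3-5.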

SMILES	Concentration
Nc1c(I)cc(I)c(CCC(=O)O)c1I	4.1

tested on: Rattus norvegicus; test: Distribution of radioactivity of radiolabeled compound in heart of female rats 30 minutes after intravenous administration; type: ADME, organism-based; conditions: in vivo, 0.5 h

SMILES	Dose [%]
Nc1c(I)cc(I)c(CCC(=O)O)c1I	4.14
Nc1c(I)cc(I)c(CCCCCCCCCCCCCCCCC(=O)O)c1I	1.01

tested on: Rattus norvegicus; test: Polyacrylamide Gel Electrophoresis (PAGE) analysis of rat plasma 30 min after intravenous administration of radiolabeled compound in low density lipoprotein; type: functional, organism-based; conditions: not given
In short: (§2)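 Gels were sectioned and counted in a γ counter. Radioactivity in each band (stacking gel, LDL, HDL, albumin, below albumin) is expressed as a percentage of the total radioactivity applied to the gel, ± SEM, n = 3-5.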

SMILES	Concentration
Nc1c(I)cc(I)c(CCC(=O)O)c1I	6.9

tested on: Rattus norvegicus; test: Polyacrylamide Gel Electrophoresis (PAGE) analysis of rat plasma 30 minutes after intravenous administration of radiolabeled compound (below albumin ); type: functional, organism-based; conditions: not given; in short: as §2

SMILES	Concentration [%]
Nc1c(I)cc(I)c(CCCCCCCCCCCCCCCCC(=O)O)c1I	10

tested on: Rattus norvegicus; test: Polyacrylamide Gel Electrophoresis (PAGE) analysis of rat plasma 30 minutes after intravenous administration of radiolabeled compound concentration of stacking gel; type: functional, organism-based; conditions: not given; in short: as §2

SMILES	Concentration
Nc1c(I)cc(I)c(CCCCCCCCCCCCCCCCC(=O)O)c1I	7.6

tested on: Rattus norvegicus; test: Distribution of radioactivity of radiolabeled compound in blood of female rats 5 minutes after intravenous administration; type: ADME, organism-based; conditions: in vivo

SMILES	Dose [%]
Nc1c(I)cc(I)c(CCC(=O)O)c1I	2.52
Nc1c(I)cc(I)c(CCCCCCCCCCCCCCCCC(=O)O)c1I	2.25

tested on: Rattus norvegicus; test: Distribution of radioactivity of radiolabeled compound in lung of female rats 30 minutes after intravenous administration; type: ADME, organism-based; conditions: in vivo, 0.5 h

SMILES	Dose [%]
Nc1c(I)cc(I)c(CCC(=O)O)c1I	0.45
Nc1c(I)cc(I)c(CCCCCCCCCCCCCCCCC(=O)O)c1I	0.84

tested on: Rattus norvegicus; test: Distribution of radioactivity of radiolabeled compound in blood of female rats 30 minutes after intravenous administration; type: ADME, organism-based; conditions: in vivo, 0.5 h

SMILES	Dose [%]
Nc1c(I)cc(I)c(CCC(=O)O)c1I	1.15
Nc1c(I)cc(I)c(CCCCCCCCCCCCCCCCC(=O)O)c1I	1.23

tested on: Rattus norvegicus; test: Distribution of radioactivity of radiolabeled compound in kidney of female rats 5 minutes after intravenous administration; type: ADME, organism-based; conditions: in vivo

SMILES	Dose [%]
Nc1c(I)cc(I)c(CCC(=O)O)c1I	2.44
Nc1c(I)cc(I)c(CCCCCCCCCCCCCCCCC(=O)O)c1I	0.48

tested on: Rattus norvegicus; test: Polyacrylamide Gel Electrophoresis (PAGE) analysis of rat plasma 5 minutes after intravenous administration of radiolabeled compound in stacking gel; type: functional, organism-based; conditions: not given; in short: as §1

SMILES	Concentration [%]
Nc1c(I)cc(I)c(CCC(=O)O)c1I	4.6
Nc1c(I)cc(I)c(CCCCCCCCCCCCCCCCC(=O)O)c1I	5.2

tested on: Rattus norvegicus; test: Polyacrylamide Gel Electrophoresis (PAGE) analysis of rat plasma 30 minutes after intravenous administration of radiolabeled in stacking gel; type: functional, organism-based; conditions: not given; in short: as §2

SMILES	Concentration
Nc1c(I)cc(I)c(CCC(=O)O)c1I	11

tested on: Rattus norvegicus; test: Polyacrylamide Gel Electrophoresis (PAGE) analysis of rat plasma 30 min after intravenous administration of radiolabeled compound ( below albumin); type: functional, organism-based; conditions: not given; in short: as §2

SMILES	Concentration
Nc1c(I)cc(I)c(CCC(=O)O)c1I	10.8

tested on: Rattus norvegicus; test: Polyacrylamide Gel Electrophoresis (PAGE) analysis of rat plasma 30 min after intravenous administration of radiolabeled compound at in high density; type: functional, organism-based; conditions: not given; in short: as §2

SMILES	Concentration [%]
Nc1c(I)cc(I)c(CCC(=O)O)c1I	13.3

tested on: Rattus norvegicus; test: Polyacrylamide Gel Electrophoresis (PAGE) analysis of rat plasma 5 minutes after intravenous administration of radiolabeled compound at in high density lipoprotein; type: functional, organism-based; conditions: not given; in short: as §1

SMILES	Concentration [%]
Nc1c(I)cc(I)c(CCC(=O)O)c1I	5.3

tested on: Rattus norvegicus; test: Polyacrylamide Gel Electrophoresis (PAGE) analysis of rat plasma 30 minutes after intravenous administration of radiolabeled compound in low-density lipoprotein; type: functional, organism-based; conditions: not given; in short: as §2

SMILES	Concentration [%]
Nc1c(I)cc(I)c(CCCCCCCCCCCCCCCCC(=O)O)c1I	3.2

tested on: Rattus norvegicus; test: Polyacrylamide Gel Electrophoresis (PAGE) analysis of rat plasma 30 minutes after intravenous administration of radiolabeled compound in albumin; type: functional, organism-based; conditions: not given; in short: as §2

SMILES	Concentration
Nc1c(I)cc(I)c(CCCCCCCCCCCCCCCCC(=O)O)c1I	60.6

tested on: Rattus norvegicus; test: Polyacrylamide Gel Electrophoresis (PAGE) analysis of rat plasma 30 min after intravenous administration of radiolabeled compound in albumin; type: functional, organism-based; conditions: not given; in short: as §2

SMILES	Concentration
Nc1c(I)cc(I)c(CCC(=O)O)c1I	51.5

tested on: Rattus norvegicus; test: Distribution of radioactivity of radiolabeled compound in liver of female rats 5 minutes after intravenous administration; type: ADME, organism-based; conditions: in vivo

SMILES	Dose [%]
Nc1c(I)cc(I)c(CCC(=O)O)c1I	1.08
Nc1c(I)cc(I)c(CCCCCCCCCCCCCCCCC(=O)O)c1I	6.3

tested on: Rattus norvegicus; test: Polyacrylamide Gel Electrophoresis (PAGE) analysis of rat plasma 5 min after intravenous administration of radiolabeled compound concentration of albumin; type: functional, organism-based; conditions: not given; in short: as §2

SMILES	Concentration
Nc1c(I)cc(I)c(CCC(=O)O)c1I	83.6

tested on: Rattus norvegicus; test: Polyacrylamide Gel Electrophoresis (PAGE) analysis of rat plasma 5 minutes after intravenous administration of radiolabeled compound in low-density lipoprotein; type: functional, organism-based; conditions: not given; in short: as §1

SMILES	Concentration [%]
Nc1c(I)cc(I)c(CCC(=O)O)c1I	2.4
Nc1c(I)cc(I)c(CCCCCCCCCCCCCCCCC(=O)O)c1I	4.7

tested on: Rattus norvegicus; test: Polyacrylamide Gel Electrophoresis (PAGE) analysis of rat plasma 5 minutes after intravenous administration of radiolabeled compound in high density lipoprotein; type: functional, organism-based; conditions: not given; in short: as §1

SMILES	Concentration
Nc1c(I)cc(I)c(CCCCCCCCCCCCCCCCC(=O)O)c1I	26.6

tested on: Rattus norvegicus; test: Polyacrylamide Gel Electrophoresis (PAGE) analysis of rat plasma 30 minutes after intravenous administration of radiolabeled compound in high density lipoprotein; type: functional, organism-based; conditions: not given; in short: as §2

SMILES	Concentration [%]
Nc1c(I)cc(I)c(CCCCCCCCCCCCCCCCC(=O)O)c1I	18.5

tested on: Rattus norvegicus; test: Distribution of radioactivity of radiolabeled compound in lung of female rats 5 minutes after intravenous administration; type: ADME, organism-based; conditions: in vivo

SMILES	Dose [%]
Nc1c(I)cc(I)c(CCC(=O)O)c1I	1.02
Nc1c(I)cc(I)c(CCCCCCCCCCCCCCCCC(=O)O)c1I	1.11

tested on: Rattus norvegicus; test: Distribution of radioactivity of radiolabeled compound in kidney of female rats 30 minutes after intravenous administration; type: ADME, organism-based; conditions: in vivo, 0.5 h

SMILES	Dose [%]
Nc1c(I)cc(I)c(CCC(=O)O)c1I	1.54
Nc1c(I)cc(I)c(CCCCCCCCCCCCCCCCC(=O)O)c1I	1.01

tested on: Rattus norvegicus; test: Distribution of radioactivity of radiolabeled compound in heart of female rats 5 minutes after intravenous administration; type: ADME, organism-based; conditions: in vivo

SMILES	Dose [%]
Nc1c(I)cc(I)c(CCC(=O)O)c1I	4
Nc1c(I)cc(I)c(CCCCCCCCCCCCCCCCC(=O)O)c1I	1.06

tested on: Rattus norvegicus; test: Polyacrylamide Gel Electrophoresis (PAGE) analysis of rat plasma 5 minutes after intravenous administration of radiolabeled compound (below albumin); type: functional, organism-based; conditions: not given; in short: as §1

SMILES	Concentration
Nc1c(I)cc(I)c(CCCCCCCCCCCCCCCCC(=O)O)c1I	3.5

tested on: Rattus norvegicus; test: Polyacrylamide Gel Electrophoresis (PAGE) analysis of rat plasma 5 min after intravenous administration of radiolabeled compound in albumin; type: functional, organism-based; conditions: not given; in short: as §2

SMILES	Concentration
Nc1c(I)cc(I)c(CCCCCCCCCCCCCCCCC(=O)O)c1I	60
